According to publication PMC11865470 (Communications Biology, 2025):

How the values were obtained:
Format in all cases: cell-based
KV3.4 = molecular target: T1, KV3.4 (Homo sapiens, UniProt Q03721); assay: whole-cell patch-clamp, off-target channel, 10 μM compound; settings: vs 0.1% DMSO
T1 sequence (Q03721 1-635): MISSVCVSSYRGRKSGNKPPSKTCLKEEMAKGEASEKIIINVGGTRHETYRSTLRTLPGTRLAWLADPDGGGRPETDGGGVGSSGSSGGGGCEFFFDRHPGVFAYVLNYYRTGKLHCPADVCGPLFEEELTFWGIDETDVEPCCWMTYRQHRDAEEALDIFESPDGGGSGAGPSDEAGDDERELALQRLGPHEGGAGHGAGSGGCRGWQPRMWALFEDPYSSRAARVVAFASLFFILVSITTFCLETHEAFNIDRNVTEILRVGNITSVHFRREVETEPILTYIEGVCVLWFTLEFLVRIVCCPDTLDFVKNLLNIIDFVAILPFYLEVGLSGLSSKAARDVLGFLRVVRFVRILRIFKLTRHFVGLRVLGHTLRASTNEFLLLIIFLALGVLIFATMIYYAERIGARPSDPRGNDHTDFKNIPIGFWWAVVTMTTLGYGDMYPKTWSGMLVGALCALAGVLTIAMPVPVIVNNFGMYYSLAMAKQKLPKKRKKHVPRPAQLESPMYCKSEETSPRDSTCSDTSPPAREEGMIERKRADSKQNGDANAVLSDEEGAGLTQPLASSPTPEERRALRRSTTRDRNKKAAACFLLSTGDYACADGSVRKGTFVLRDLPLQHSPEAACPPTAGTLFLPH
Method in brief: (§1)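 KV channels in transiently transfected HEK293T cells, whole-cell. Pipette (mM): 140 KCl, 2.5 MgCl2, 11 EGTA, 10 HEPES, pH 7.4. Bath (mM): 145 NaCl, 2.8 KCl, 2 CaCl2, 1 MgCl2, 10 glucose, 10 HEPES, pH 7.4. 0.1% DMSO bath applied, then 10 μM test compound. DMSO vs compound inhibition ratio compared by unpaired t-test, n = 5.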

KV4.3 = molecular target: T2, KV4.3 (Rattus norvegicus, UniProt Q62897); assay: as above
T2 sequence (Q62897 1-611 isoform Q62897-3): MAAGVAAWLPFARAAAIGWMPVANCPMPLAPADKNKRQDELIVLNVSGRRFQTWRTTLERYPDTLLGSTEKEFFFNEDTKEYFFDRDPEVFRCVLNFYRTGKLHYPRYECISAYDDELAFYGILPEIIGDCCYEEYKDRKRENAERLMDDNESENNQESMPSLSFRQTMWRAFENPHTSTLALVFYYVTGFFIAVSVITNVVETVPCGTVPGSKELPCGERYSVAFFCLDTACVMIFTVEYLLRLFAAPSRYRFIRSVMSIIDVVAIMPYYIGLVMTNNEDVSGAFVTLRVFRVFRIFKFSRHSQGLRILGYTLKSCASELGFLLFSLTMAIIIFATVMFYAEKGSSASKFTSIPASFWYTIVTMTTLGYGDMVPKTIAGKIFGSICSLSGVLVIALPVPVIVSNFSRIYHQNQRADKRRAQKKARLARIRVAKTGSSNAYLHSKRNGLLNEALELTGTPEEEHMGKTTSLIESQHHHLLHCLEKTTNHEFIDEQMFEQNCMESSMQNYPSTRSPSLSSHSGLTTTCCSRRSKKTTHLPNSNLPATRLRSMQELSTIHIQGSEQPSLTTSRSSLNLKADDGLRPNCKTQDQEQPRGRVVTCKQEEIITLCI
Method in brief: as §1

mouse Otop2 (mOtop2) = molecular target: T3, mouse Otop2 (mOtop2) (Mus musculus, UniProt Q80SX5); assay: whole-cell patch-clamp, pH 5.5-evoked currents; settings: 10 μM
T3 sequence (Q80SX5 1-563): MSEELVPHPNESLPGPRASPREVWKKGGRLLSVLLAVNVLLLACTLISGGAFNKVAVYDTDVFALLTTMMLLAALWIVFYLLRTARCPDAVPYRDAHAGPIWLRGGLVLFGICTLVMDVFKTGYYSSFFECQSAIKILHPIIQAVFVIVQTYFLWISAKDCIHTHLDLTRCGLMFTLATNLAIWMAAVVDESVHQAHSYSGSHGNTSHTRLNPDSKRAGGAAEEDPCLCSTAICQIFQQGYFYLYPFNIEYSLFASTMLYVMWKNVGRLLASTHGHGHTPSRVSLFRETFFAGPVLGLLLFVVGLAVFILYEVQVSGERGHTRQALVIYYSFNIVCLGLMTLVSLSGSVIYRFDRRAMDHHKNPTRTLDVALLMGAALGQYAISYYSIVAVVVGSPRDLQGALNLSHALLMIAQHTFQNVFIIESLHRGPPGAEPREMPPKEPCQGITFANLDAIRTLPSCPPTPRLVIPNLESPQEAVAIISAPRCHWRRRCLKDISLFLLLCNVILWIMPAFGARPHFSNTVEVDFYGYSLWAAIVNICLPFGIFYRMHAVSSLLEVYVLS
Method in brief: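 Channel plasmid (2.5 μg) was co-transfected with EGFP plasmid (0.5 μg) using Lipofectamine 2000 into PAC-knockout HEK293T cells. Whole-cell recording 16–24 h after seeding, with Cs-aspartate pipette solution (pH 7.3). Currents evoked by pH 5.5 bath (160 mM NMDG-Cl, 2 mM CaCl2, 10 mM MES); test compound 10 μM.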

Kir1.1 = molecular target: T4, Kir1.1 (Homo sapiens, UniProt P48048); assay: whole-cell patch-clamp, off-target channel, 10 μM compound; settings: vs 0.1% DMSO
T4 sequence (P48048 1-391): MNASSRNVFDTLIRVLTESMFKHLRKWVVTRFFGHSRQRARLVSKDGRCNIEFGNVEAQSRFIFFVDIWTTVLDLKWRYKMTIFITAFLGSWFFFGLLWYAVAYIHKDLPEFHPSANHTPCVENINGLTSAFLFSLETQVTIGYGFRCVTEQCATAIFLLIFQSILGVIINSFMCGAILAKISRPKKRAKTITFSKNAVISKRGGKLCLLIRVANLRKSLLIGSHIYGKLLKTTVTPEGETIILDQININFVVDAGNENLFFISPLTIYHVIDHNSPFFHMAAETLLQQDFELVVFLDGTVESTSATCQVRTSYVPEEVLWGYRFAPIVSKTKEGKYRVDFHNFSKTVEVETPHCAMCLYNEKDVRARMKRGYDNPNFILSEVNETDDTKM
Method in brief: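 Kir channels in transfected HEK293T cells, whole-cell. Pipette (mM): 135 KCl, 2 MgCl2, 10 HEPES, 1 EGTA, 4 Na2-ATP, pH 7.3. Bath (mM): 135 NaCl, 5 KCl, 1.5 CaCl2, 1 MgCl2, 10 HEPES, 10 glucose, pH 7.4. 0.1% DMSO bath applied before 10 μM test compound. Inhibition ratios compared by unpaired t-test, n = 5.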

sensitivity of channel to compound (KV3.4) | sensitivity of channel to compound (KV4.3; vs 0.1% DMSO) | effect on pH 5.5-evoked mOtop2 currents (mouse Otop2 (mOtop2)) | sensitivity of channel to compound (Kir1.1) | inhibition ratio (KV4.3) [%] | SMILES
completely resistant | completely resistant | did not affect | completely resistant |  | Cc1cc(NC(=O)c2ccc(Br)o2)ccc1NC(=O)c1ccco1 [B2FAMP, 5-Bromo-N-[4-(2-furoylamino)-3-methylphenyl]-2-furamide]
completely resistant |  | did not affect | completely resistant | 7.0 | Cc1ccc(C(=O)Nc2ccc3ccccc3c2)o1 [MFaN, 5-methyl-N-2-naphthyl-2-furamide]
completely resistant |  | did not affect | completely resistant | 12.9 | CC(C)c1noc2ncc(C(=O)c3ccccc3O)cc12 [HIMOP, (2-hydroxyphenyl)-(3-propan-2-yl-5-isoxazolo[5,4-b]pyridinyl)methanone]
